Compound activity: PubChem, several laboratories
HePTP inh: inhibitors of human HePTP phosphatase. P35236. recombinant HePTP phosphatase activity, OD absorbance. inhibition, % at 20 µM. hit rate 0.64% among 110,000. AID 521; in the data active = inhibition above about 50%;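 also: plate controls were vehicle for no effect and reference inhibitor for full effect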
Target sequence (P35236 whole entry, looked up): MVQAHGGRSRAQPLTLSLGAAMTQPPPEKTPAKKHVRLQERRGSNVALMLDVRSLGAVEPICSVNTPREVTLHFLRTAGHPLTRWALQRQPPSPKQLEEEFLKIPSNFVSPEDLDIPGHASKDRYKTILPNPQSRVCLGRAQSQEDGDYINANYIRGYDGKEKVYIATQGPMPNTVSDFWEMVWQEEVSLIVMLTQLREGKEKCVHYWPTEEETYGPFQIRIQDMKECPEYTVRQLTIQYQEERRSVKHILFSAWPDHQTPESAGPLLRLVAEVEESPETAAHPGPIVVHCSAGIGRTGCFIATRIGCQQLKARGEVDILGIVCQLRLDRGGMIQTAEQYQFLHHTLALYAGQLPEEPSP
AP ELISA ortho: alternative pathway complement inhibition, orthogonal assay; Human serum alternative complement pathway, LPS-coated ELISA, C3 deposition; tested in compound mixtures; inhibition, % at 5 µM; hit rate 0.08% among 62,000; AID 1235;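 active = inhibition above 30% in each of the two pooled mixtures holding the compound, so the lower value exceeds 30%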;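 also: 0% = serum in Mg-EGTA without compound and 100% = EDTA serum blank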
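Test system: human serum complement alternative pathway, C3 deposition onto LPS / Medium: Mg2+-EGTA GVB++ buffer containing human serum at 1:15 dilution / Probe or stimulus: Plate-bound LPS / Times: 1 h at 37 °C / Signal: ELISA with HRP anti-human C3 antibody, TMB substrate, absorbance 450 nm / Measure: percent inhibition / Repeats: two pool placements per compound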
Abs 340nm: compounds absorbing at 340 nm. fold change at 10 µM. 65,000 tested, under 10 active. compound absorbance at 340 nm, fold over control;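 active = at 10 µM dose, initial 340 nm absorbance at least 2 fold that of control wells; inactive = change under 2 fold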;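 also: initial absorbance extrapolated from kinetic A340 decline of NADH oxidation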
Numbers without * were called inactive; nt = no result given. Sampled rows, rich in hits. Any-hit rate of the full collection: about 0.62%.

SMILES	HePTP inh	AP ELISA ortho	Abs 340nm
Cc1cc(Oc2ccc(F)cc2)c(F)cc1[N+](=O)[O-]	6	nt	nt
NC(=O)c1ccccc1NC(=O)CCCCC(=O)Nc1ccccc1C(N)=O	-18	nt	nt
COc1ccc(CCN2C(=O)CC(N3CCN(C/C=C\c4ccccc4)CC3)C2=O)cc1OC (stereo unspecified)	-11	nt	nt
Cc1ccc(COc2ccc(C=C3C(=O)NC(=O)NC3=O)cc2Br)cc1	4	nt	nt
O=C(c1ccc(F)cc1)N1CCN(c2cccc(Cl)c2)CC1	-7	nt	nt
Cc1cc(C)c(N2C(=O)NC(=O)/C(=C/c3ccc([N+](=O)[O-])o3)C2=O)c(C)c1	76*	nt	nt
CC(=O)Nc1cc(-c2ccc(Cl)cc2)nn1Cc1ccc(Cl)cc1	9	nt	nt
COc1ccccc1N1C(=O)NC(=O)C(=Cc2cc(OC)c(O)c([N+](=O)[O-])c2)C1=O	-2	nt	nt
CCOc1ccc(C2=C/C(=C/c3ccc(C)o3)C(=O)O2)cc1	-4	nt	nt
Cc1cc2c(nc3s/c(=C/c4ccccc4)c(=O)n32)c(Br)c1C	23	nt	nt
CCOC(=O)c1ccc(N2NC(=O)/C(=C/c3ccc4c(c3)OCO4)C2=O)cc1	100*	nt	nt
CCc1ccccc1OCCN(CC)CC	3	nt	nt
CCc1ccc(/C=C2\C(=O)N(c3ccc(Cl)c(C(=O)O)c3)N=C2C)cc1	15	nt	nt
COc1ccc(NC(=O)c2c(NC(=O)c3ccco3)sc(-c3ccccc3)c2C)cc1	-3	nt	nt
COC(=O)c1c(NC(=O)CCc2ccccc2)sc2c1CCCC2	-20	nt	nt
COc1cc(/C=C2/SC(=S)NC2=O)ccc1OS(=O)(=O)c1ccccc1	26	nt	nt
O=C(c1cccc(F)c1)N1CCN(C2CCC(c3ccccc3)CC2)CC1 (stereo unspecified)	-3	nt	nt
COc1ccc(C(=O)N=Nc2c(O)n(CN3CCN(C)CC3)c3ccccc23)cc1	13	nt	nt
CC1CCCN(C(=O)CSc2nnc3n(C4CCCC4)c(=O)c4ccccc4n23)C1 (stereo unspecified)	-1	35*	1
COc1ccc(C(=O)N/N=C/c2cc(OC)c(O)c([N+](=O)[O-])c2)cc1OC	-7	nt	nt
CCOC(=O)C1NN=C(C(=O)c2ccccc2)C1c1ccc(OC)cc1 (stereo unspecified)	104*	nt	nt
Cc1cc(C)cc(OCC(O)CNC(C)(C)C)c1 (stereo unspecified)	-25	nt	nt
CCOc1ccc(N2C(=O)NC(=O)/C(=C/c3ccc(-c4ccc(C(=O)O)c(Cl)c4)o3)C2=O)cc1	103*	nt	nt
O=C(O)C1Nc2c(C(=O)N3CCOCC3)cccc2C2C=CCC12 (stereo unspecified)	25	4	1.1
O=C(O)c1cc(-c2ccc(/C=N/n3cnnc3)o2)ccc1O	103*	nt	nt
SMILES	HePTP inh	AP ELISA ortho	Abs 340nm
CCCCN1C(=O)/C(=C\c2ccco2)SC1=S	-7	nt	nt
O=C(Nc1ccc(Cl)cc1)Nc1ccc2c(c1)OCCO2	105*	nt	nt
O=C1NC(=S)S/C1=C\c1ccccc1[N+](=O)[O-]	93*	nt	nt
COc1ccc(CCN2C(=O)CSC2c2ccc([N+](=O)[O-])cc2)cc1OC (stereo unspecified)	104*	nt	nt
O=C(COc1ccc(Cl)cc1Br)NNC(=O)c1ccccc1F	1	nt	nt
COc1ccc(CNc2ccc(Br)cc2C(=O)O)c(OC)c1	77*	nt	nt
O=C(CSc1nnc2n(C3CCCC3)c(=O)c3ccccc3n12)N1CCCCCC1	10	-2	1
O=C1C=CC(=O)c2c1c(-c1ccccc1)nn2-c1ccccc1	71*	nt	nt
CCc1cccc(CC)c1NC(=O)c1cccc(OC)c1	-6	nt	nt
Cc1ccc2c(c1C)NC(C(=O)O)C1CC=CC21 (stereo unspecified)	nt	12	1
O=C(CN1C(=O)/C(=C\c2ccccc2F)SC1=S)Nc1ccc(C(=O)O)cc1	53*	nt	nt
CC(=O)C1=C(O)C(=O)N(CCN(C)C)C1c1cccc(F)c1 (stereo unspecified)	-1	nt	nt
COc1ccc(NC(=O)c2c(NC(=O)c3ccccc3)sc3c2CCCC3)cc1	-9	nt	nt
Cc1nnc(NC(=O)c2cc(-c3cccs3)nc3ccccc23)s1	102*	nt	nt
Cn1/c(=N/N=C/c2c(F)cccc2Cl)sc2ccccc21	6	nt	nt
O=C(Nc1ccc2c(c1)OCO2)c1ccc(Cl)cc1	-4	nt	nt
O=S(=O)(NCc1ccc2c(c1)OCO2)c1ccc(Cl)cc1	7	nt	nt
CCOC(=O)c1ccc2c(c1)C1C=CCC1C(C(=O)O)N2 (stereo unspecified)	nt	16	1.1
COc1ccc(C(=O)NC2CCSC2=O)cc1[N+](=O)[O-] (stereo unspecified)	-7	nt	nt
O=C(Nc1ccc(NC(=O)c2ccccc2[N+](=O)[O-])cc1)c1ccco1	1	nt	nt
COc1ccccc1N1CCN(c2ncnc3c2oc2ccccc23)CC1	7	33*	1
CCOC(=O)c1c(NC(=O)c2ccc(OC)cc2)sc2c1CCC2	5	nt	nt
O=C(Nc1ccccc1I)c1ccccc1C(F)(F)F	8	nt	nt
CCOC(=O)C1NN=C(C(=O)c2ccc(OC)cc2)C1c1ccccc1 (stereo unspecified)	6	nt	nt
Cc1ccc(-c2ccccc2)n1-c1ccc(Cl)c(C(=O)O)c1	-9	nt	nt
SMILES	HePTP inh	AP ELISA ortho	Abs 340nm
CCC1=NN2C(=N)/C(=C/c3ccc(-c4ccc([N+](=O)[O-])cc4OC)o3)C(=O)N=C2S1	-12	nt	nt
Cc1ccc(C)n1-c1cc(C(=O)O)ccc1Cl	103*	nt	nt
COc1cc(/C=C2/C(=O)NN(c3ccc(Cl)cc3)C2=O)ccc1O	9	nt	nt
COc1cc(/C=C2/C(=O)NN(c3ccc(Cl)cc3)C2=O)cc(Br)c1O	92*	nt	nt
O=C(O)c1ccc(N2C(=O)C=CC2=O)cc1Cl	47	nt	nt
Oc1cccc(C=Nc2ccccc2O)c1	-16	nt	nt
CCN1C(=O)/C(=C/c2c(NCCCn3ccnc3)nc3c(C)cccn3c2=O)SC1=S	-5	nt	nt
Cc1ccc(N2NC(=O)/C(=C\c3ccco3)C2=O)cc1C	-8	nt	nt
COc1cc(/C=C2/SC(=S)NC2=O)ccc1OS(=O)(=O)c1ccccc1[N+](=O)[O-]	59*	nt	nt
COc1cc(/C=C2/SC(=S)NC2=O)cc(Cl)c1OCc1ccccc1F	-2	nt	nt
O=C(N/N=C/c1cc(Cl)cc([N+](=O)[O-])c1O)c1ccc2c(c1)OCO2	103*	nt	nt
CCC1(C)CC(CC(=O)O)(c2ccccc2OC)CCO1 (stereo unspecified)	5	-1	1.1
COc1ccc(C(=O)N2CCN(S(C)(=O)=O)CC2)cc1OC	8	nt	nt
Cc1ccc(C(C)C)c(OCC(=O)Nc2ccc(OC(F)(F)F)cc2)c1	83*	nt	nt
CC(C)OCCCn1c(=NC(=O)c2ccncc2)c(C#N)cc2c(=O)n3ccccc3nc21	16	38*	1.1
COc1cc([N+](=O)[O-])cc(/C=C2/C(=O)NC(=O)N(c3ccccc3)C2=O)c1O	5	nt	nt
Cc1sc(NC(=O)Nc2ccccc2)nc1-c1ccccc1	7	nt	nt
O=C(O)c1ccc([N+](=O)[O-])c2c1NC(c1ccccc1)C1CC=CC21 (stereo unspecified)	88*	nt	nt
N#C/C(=C/c1ccc([N+](=O)[O-])o1)C(=O)Nc1cccc(Br)c1	87*	nt	nt
O=C(O)c1ccccc1SC1CC(=O)N(c2ccc([N+](=O)[O-])cc2)C1=O (stereo unspecified)	-8	nt	nt
Oc1cccc(C=NC2CCCCC2)c1	64*	nt	nt
